The record followed here is ChEMBL document CHEMBL1125618, “Studies on (H(+)-K+)-ATPase inhibitors of gastric acid secretion. Prodrugs of 2-[(2-pyridinylmethyl)sulfinyl]benzimidazole proton-pump inhibitors” (J Med Chem, 1991).

pIC50: −log10 of the molar value. The source made the active and inactive calls. The rule behind the calls is not given here.

Experiment [1] has as its system Potassium-transporting ATPase (Rattus norvegicus). Description: Activity was evaluated by measuring the inhibition of isolated rat H+/K+ ATPase at 10 mg/kg; Inactive.
For experiment [2], the target named is T1, Potassium-transporting ATPase (Sus scrofa, UniProt P18434+P19156). Nature of the experiment: Activity was evaluated by measuring the inhibition of isolated hog H+/K+ ATPase; No effect. It counts as protein-complex assay. The procedure, abridged: (§1)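 Hog fundic mucosa microsomes. Vesicles (30 μg) preincubated with compound at 37 °C in 40 mM Tris-acetate pH 7.4, 7 mM NH4Cl, with or without KCl. Reaction started with 2 mM ATP (final), run 10 min at 37 °C, stopped with cold TCA plus charcoal. Released inorganic phosphate measured colorimetrically. IC50 from dose-response, mean of triplicates.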

The species entered for the next experiment is Oryctolagus cuniculus. Description: Antisecretory effect in isolated rabbit gastric glands as measured by aminopyrine uptake. It counts as functional, Stomach. The procedure, abridged:
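Gastric glands from male New Zealand rabbits (1.5-2.0 kg), isolated by collagenase digestion at 37 °C, pH 7.4. Incubated with compound 45 min at 37 °C with vigorous shaking. Pellet and supernatant radioactivity counted by liquid scintillation. ID50 from at least six doses, duplicate at each dose.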

The target in experiment [3] is T2, Potassium-transporting ATPase (Rattus norvegicus) (UniProt P09626+P18598). Nature of the experiment: Inhibition of isolated rat H+/K+ ATPase at 10 mg/kg; Inactive. It is filed as functional, organism-based. Also on record: dose 10 mg/kg. The procedure, abridged: (§2)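 Male Sprague-Dawley rats (~230 g), fasted 16 h without food or water in restraining cages. Compound in 1 mL isotonic saline with 25% ethanol, given sc or by gavage. Killed 3 h later. Fundic mucosa pooled from four rats per treatment, homogenized, microsomes isolated at 170000g. K+-stimulated ATPase assayed as for hog enzyme. ED50 from at least five doses, each in triplicate.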

The target in experiment [4] is Potassium-transporting ATPase (Sus scrofa, UniProt P19156). Nature of the experiment: Activity was evaluated by measuring the inhibition of isolated hog H+/K+ ATPase. It is filed as protein-complex assay. The essentials: as §1
The target of experiment [5] is T2, Potassium-transporting ATPase (Rattus norvegicus). Nature of the experiment: Activity was evaluated by measuring the inhibition of isolated rat H+/K+ ATPase, sc. It counts as protein-complex assay. The procedure, abridged:
as §2

Experiment [6] has the same target. Description: Inhibitory activity was evaluated by measuring the inhibition of isolated rat H+/K+ ATPase at a concentration of 10 mg/kg. It counts as organism-based. Also noted: dose 10 mg/kg. The procedure, abridged: as §2
For experiment [7], the target named is T1, Potassium-transporting ATPase. Nature of the experiment: Activity was evaluated by measuring the inhibition of isolated hog H+/K+ ATPase; No effect at 5E-4. It counts as protein-complex assay. The essentials: as §1

T1 sequence (P18434 whole entry): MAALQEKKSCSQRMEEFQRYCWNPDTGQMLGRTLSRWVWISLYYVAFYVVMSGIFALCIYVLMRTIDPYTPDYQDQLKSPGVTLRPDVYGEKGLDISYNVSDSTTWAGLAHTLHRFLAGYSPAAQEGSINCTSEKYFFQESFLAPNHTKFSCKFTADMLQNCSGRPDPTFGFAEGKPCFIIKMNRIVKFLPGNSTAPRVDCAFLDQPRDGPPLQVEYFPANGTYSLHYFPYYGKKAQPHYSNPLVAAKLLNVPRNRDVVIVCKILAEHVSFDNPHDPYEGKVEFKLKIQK
T1 sequence (P19156 whole entry): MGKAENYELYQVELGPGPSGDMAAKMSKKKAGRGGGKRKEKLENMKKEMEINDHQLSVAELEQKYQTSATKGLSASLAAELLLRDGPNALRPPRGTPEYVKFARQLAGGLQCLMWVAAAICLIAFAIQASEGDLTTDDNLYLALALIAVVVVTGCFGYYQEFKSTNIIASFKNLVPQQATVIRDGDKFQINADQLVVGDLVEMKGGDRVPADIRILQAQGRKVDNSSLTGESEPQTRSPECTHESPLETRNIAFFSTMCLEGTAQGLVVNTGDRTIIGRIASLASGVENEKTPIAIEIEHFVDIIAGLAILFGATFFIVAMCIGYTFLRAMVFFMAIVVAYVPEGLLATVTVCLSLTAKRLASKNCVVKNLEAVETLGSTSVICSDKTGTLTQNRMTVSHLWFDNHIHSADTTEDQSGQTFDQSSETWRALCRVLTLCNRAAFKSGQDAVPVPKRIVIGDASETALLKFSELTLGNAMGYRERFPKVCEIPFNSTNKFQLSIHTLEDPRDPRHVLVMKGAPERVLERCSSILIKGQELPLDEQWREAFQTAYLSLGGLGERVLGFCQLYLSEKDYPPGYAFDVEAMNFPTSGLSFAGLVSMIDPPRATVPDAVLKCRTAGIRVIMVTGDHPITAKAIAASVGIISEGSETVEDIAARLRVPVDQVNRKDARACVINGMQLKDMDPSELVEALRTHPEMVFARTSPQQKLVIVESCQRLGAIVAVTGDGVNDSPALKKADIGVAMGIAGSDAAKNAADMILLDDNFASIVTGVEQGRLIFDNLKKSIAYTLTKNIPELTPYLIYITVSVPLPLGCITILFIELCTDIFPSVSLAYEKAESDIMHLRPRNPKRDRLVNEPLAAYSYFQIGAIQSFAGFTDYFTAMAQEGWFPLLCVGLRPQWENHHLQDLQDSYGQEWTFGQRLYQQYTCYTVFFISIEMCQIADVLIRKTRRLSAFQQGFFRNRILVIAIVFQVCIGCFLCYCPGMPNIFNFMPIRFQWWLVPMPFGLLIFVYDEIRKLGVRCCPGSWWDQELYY
Potassium-transporting ATPase (Sus scrofa, UniProt P19156), sequence (P18434 whole entry): as the sequence (P18434 whole entry) above
Potassium-transporting ATPase (Sus scrofa, UniProt P19156), sequence (P19156 whole entry): as the sequence (P19156 whole entry) above

By ED50 is commonly meant the dose at which the effect has come halfway, by size or by number of responders. As for `CC(=O)OCn1c(SCc2nccc3c2CCC[S+]3[O-])nc2ccccc21` (stereo not given), the ED50 result in experiment [1] is “inactive”.
With `CCSc1ccnc(C[S+]([O-])c2nc3ccccc3n2CSC)c1C` (stereo not given), the IC50 entry in experiment [2] is “Not Active”. Further, in the experiment listed under Oryctolagus cuniculus, the ID50 amounted to 90 µM. In experiment [3], the ED50 result is “inactive”.
By pIC50 is commonly meant the IC50 on a negative log10 scale, so that one unit is a factor of ten. Lower therefore signals a high IC50. Consider `CCOC(C)n1c([S+]([O-])Cc2ccccn2)nc2ccccc21` (stereo not given), for which the ID50 entry in the experiment listed under Oryctolagus cuniculus (Stomach) was “inactive”. For the same molecule, the pIC50 in experiment [4] was 3.00. In experiment [5], this molecule yielded an ED50 of 5 mg/kg.
Broadly, the inhibition is the share of the control response that was lost under treatment. In the case of `CCSc1ccnc(C[S+]([O-])c2nc3ccccc3n2COC(=O)c2ccccc2)c1C` (stereo not given), the ID50 in the experiment filed under Oryctolagus cuniculus came to 1.5 µM. In experiment [6], this molecule displayed an inhibition of 30%. Also, the IC50 entry in experiment [7] is given as “Not Active”.
